# Paper PMC9055920 (RSC Advances, 2020)
# Like-named read-outs stand apart in the source and are kept apart here.
# Columns and labels:
# [1] = biological target: T1, α-glucosidase (Saccharomyces cerevisiae, UniProt P53341); assay: Kinetic analysis of inhibitory type; assay type: biochemical; conditions: Lineweaver–Burk plots
# [2] = tested on: α-glucosidase; conditions: cited from earlier work
# [3] = biological target: T1, α-glucosidase; assay: Fluorescence quenching and thermodynamic analysis; assay type: binding; conditions: for ΔH° enthalpy change / ΔS° entropy change: van't Hoff plot over 298, 304, 310 K
# [4] = biological target: Saccharomyces cerevisiae α-glucosidase (Saccharomyces cerevisiae, UniProt P53341); assay: α-Glucosidase enzyme activity; assay type: biochemical; conditions: at the concentration of 125 μmol L^−1
# Chain of Saccharomyces cerevisiae α-glucosidase (P53341 whole entry): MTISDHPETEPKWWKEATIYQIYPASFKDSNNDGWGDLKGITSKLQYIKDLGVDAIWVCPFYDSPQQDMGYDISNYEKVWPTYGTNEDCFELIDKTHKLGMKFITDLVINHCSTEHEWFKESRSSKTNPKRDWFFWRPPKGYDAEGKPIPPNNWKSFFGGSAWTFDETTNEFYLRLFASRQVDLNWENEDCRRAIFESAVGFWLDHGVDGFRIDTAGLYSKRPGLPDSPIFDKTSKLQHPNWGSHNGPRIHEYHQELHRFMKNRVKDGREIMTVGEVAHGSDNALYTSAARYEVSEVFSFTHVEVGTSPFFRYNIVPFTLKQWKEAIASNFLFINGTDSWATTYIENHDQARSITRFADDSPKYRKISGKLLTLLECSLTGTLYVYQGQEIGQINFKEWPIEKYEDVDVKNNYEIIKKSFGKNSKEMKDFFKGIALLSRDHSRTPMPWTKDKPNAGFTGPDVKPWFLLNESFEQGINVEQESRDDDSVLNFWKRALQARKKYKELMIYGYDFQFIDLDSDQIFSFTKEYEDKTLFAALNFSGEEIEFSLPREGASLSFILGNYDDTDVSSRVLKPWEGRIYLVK
# [5] = biological target: T1, α-glucosidase; assay: Reversibility, plots of v vs. [α-glucosidase]; assay type: biochemical; conditions: myricetin 0–6.25 × 10^−5 mol L^−1, c(pNPG) = 3.13 × 10^−4 mol L^−1
# [6] = biological target: T1, α-glucosidase; assay: CD spectroscopy of secondary structure
# How it was run: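 Far-UV CD spectra (190–250 nm) were recorded for S. cerevisiae α-glucosidase held at 2 μmol L−1, with test flavonol added at flavonol:enzyme molar ratios of 0:1, 40:1 and 80:1. Each spectrum was averaged over three scans under constant nitrogen flush, and the buffer signal was subtracted. Experiments were done in triplicate.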
# [7] = clinically used antidiabetic drugs
# [8] = natural α-glucosidase inhibitors
# [9] = molar ratio of myricetin to α-glucosidase 40 : 1
# [10] = molar ratio of myricetin to α-glucosidase 80 : 1
# T1 sequence (P53341 whole entry): as above
SMILES,Inhibitory type [1],"type of α-glucosidase inhibition (reported) [2, 7]","type of α-glucosidase inhibition (reported) [2, 8]","Ksv, Stern–Volmer quenching constant ([3]; 298 K)","n, number of binding sites per protein molecule ([3]; 298 K)",ΔG° free energy change ([3]; 298 K) [kJ/mol],"Ksv, Stern–Volmer quenching constant ([3]; 304 K)","n, number of binding sites per protein molecule ([3]; 304 K)",ΔG° free energy change ([3]; 304 K) [kJ/mol],"n, number of binding sites per protein molecule ([3]; 310 K)",ΔG° free energy change ([3]; 310 K) [kJ/mol],ΔH° enthalpy change [3] [kJ/mol],ΔS° entropy change [3] [J mol^−1K^−1],other results
"C[C@H]1O[C@H](O[C@H]2[C@H](O)[C@@H](O)[C@@H](O[C@H]3[C@H](O)[C@@H](O)C(O)O[C@@H]3CO)O[C@@H]2CO)[C@H](O)[C@@H](O)[C@@H]1N[C@H]1C=C(CO)[C@@H](O)[C@H](O)[C@H]1O (stereo partly drawn) [acarbose, reference compound]",Competitive,competitive inhibitors,,,,,,,,,,,,
O=c1c(O)c(-c2ccccc2)oc2cc(O)cc(O)c12 [galangin],,,mixed-type,,,,,,,,,,,
O=c1c(-c2ccc(O)cc2)coc2cc(O)cc(O)c12 [genistein],,,mixed-type,,,,,,,,,,,
O=c1c(O)c(-c2ccc(O)cc2)oc2cc(O)cc(O)c12 [kaempferol],Mixed-type,,,9.91 ± 0.08 ×10^4 L mol^−1,0.87 ± 0.01,-29.03 ± 0.03,8.81 ± 0.05 ×10^4 L mol^−1,0.93 ± 0.01,-29.42 ± 0.01,0.98 ± 0.01,-29.80 ± 0.02,-9.71 ± 0.99,64.84 ± 3.25,"Ksv, Stern–Volmer quenching constant ([3]; 310 K): 8.04 ± 0.02 ×10^4 L mol^−1; inhibition of the activity of α-glucosidase [4]: approximately 60%"
O=c1cc(-c2ccc(O)c(O)c2)oc2cc(O)cc(O)c12 [luteolin],,,mixed-type,,,,,,,,,,,
OCCN1C[C@H](O)[C@@H](O)[C@H](O)[C@H]1CO [miglitol],,competitive inhibitors,,,,,,,,,,,,
O=c1c(O)c(-c2ccc(O)cc2O)oc2cc(O)cc(O)c12 [morin],,,mixed-type,,,,,,,,,,,
O=c1c(O)c(-c2cc(O)c(O)c(O)c2)oc2cc(O)cc(O)c12 [myricetin],Mixed-type,,,14.26 ± 0.03 ×10^4 L mol^−1,0.99 ± 0.01,-29.34 ± 0.05,13.81 ± 0.04 ×10^4 L mol^−1,1.04 ± 0.01,-29.60 ± 0.04,1.06 ± 0.01,-29.87 ± 0.04,-16.16 ± 0.57,44.22 ± 1.17,"Ksv, Stern–Volmer quenching constant ([3]; 310 K): 13.05 ± 0.03 ×10^4 L mol^−1; reversibility of inhibition [5]: reversible inhibitor; random coil percentage of α-glucosidase [6, 9]: 28.0%; α-helix content of α-glucosidase [6, 9]: 17.6%; β-sheet proportion of α-glucosidase [6, 9]: 45.7%; β-turn content of α-glucosidase [6, 9]: 8.7%; random coil percentage of α-glucosidase [6, 10]: 28.2%; α-helix content of α-glucosidase [6, 10]: 15.5%; β-sheet proportion of α-glucosidase [6, 10]: 49.9%; β-turn content of α-glucosidase [6, 10]: 6.4%"
O=c1c(O)c(-c2ccc(O)c(O)c2)oc2cc(O)cc(O)c12 [quercetin],Mixed-type,,,11.42 ± 0.06 ×10^4 L mol^−1,0.97 ± 0.01,-29.07 ± 0.03,11.20 ± 0.06 ×10^4 L mol^−1,0.99 ± 0.01,-29.40 ± 0.03,1.01 ± 0.01,-29.74 ± 0.04,-12.23 ± 0.98,56.51 ± 3.27,inhibition of the activity of α-glucosidase [4]: approximately 75%
OCC(CO)N[C@H]1C[C@](O)(CO)[C@@H](O)[C@H](O)[C@H]1O [voglibose],,competitive inhibitors,,,,,,,,,,,,
